Assay [1] deals with Mus musculus. Nature of the assay: Antiinflammatory activity in NIH mouse assessed as inhibition of TPA-induced mouse ear edema measured per ear administered to right ear relative to untreated control. It counts as functional, organism-based. Put shortly: (§1)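 Male NIH mice, groups of 5-8, anaesthetized with Sedaphorte. Right ear got TPA 2.5 μg in 10 μL EtOH, split across both faces; left ear got EtOH only. 10 min later, test compound at 0.1 to 1.0 μmol in 20 μL Me₂CO-CH₂Cl₂ (1:1) was applied to the right ear; controls got vehicle only. Sacrificed at 4 h; a 7 mm plug was taken from each ear.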

Assay [2] deals with Mus musculus. As to the kind of experiment: Antiinflammatory activity in NIH mouse assessed as inhibition of TPA-induced mouse ear edema at 1 umol/ear administered to right ear relative to untreated control. Format: functional. Put shortly: as §1

From ChEMBL document CHEMBL1177746, “Labdanes and sucrose esters from Physalis sordida” (J Nat Prod, 2010) come the findings set out here.

The structures appear in SMILES notation.

For `CCCCCCCCCCCC(=O)O[C@H]1[C@@H](O[C@]2(COC(C)=O)O[C@H](CO)[C@@H](O)[C@@H]2OC(=O)C(C)C)O[C@H](CO)[C@@H](O)[C@@H]1OC(=O)C(C)C`, the IC50 with Mus musculus [1] stood at 0.26 µmol/ear.

Regarding `CCCCCCCCCCCC(=O)O[C@H]1[C@@H](O[C@]2(CO)O[C@H](CO)[C@@H](O)[C@@H]2OC(=O)C(C)C)O[C@H](CO)[C@@H](O)[C@@H]1OC(=O)C(C)C`, the IC50 with Mus musculus [1] turned out to be 0.35 µmol/ear.

Regarding `CCCCCCCCCCCC(=O)O[C@H]1[C@@H](O[C@]2(COC(C)=O)O[C@H](CO)[C@@H](O)[C@@H]2O)O[C@H](CO)[C@@H](O)[C@@H]1OC(=O)C(C)C`, in the assay with Mus musculus [1], the IC50 was found to be 0.34 µmol/ear.

`CC(=O)O[C@H](C[C@H]1C(C)=CC[C@H]2C(C)(C)CCC[C@]12C)/C(C)=C/CO`: the “inhibition (INH)” value with Mus musculus [2] was found to be 25.4%.

For `CCCCCCCCCCCC(=O)O[C@H]1[C@@H](O[C@]2(CO)O[C@H](CO)[C@@H](O)[C@@H]2O)O[C@H](CO)[C@@H](O)[C@@H]1OC(=O)C(C)C`, the IC50 in the assay with Mus musculus [1] worked out at 0.24 µmol/ear.

With `C=C1[C@H](OC(C)=O)C[C@H]2C(C)(C)CCC[C@]2(C)[C@H]1C[C@@H](OC(C)=O)/C(C)=C/COC(C)=O`, the “inhibition (INH)” value in the assay with Mus musculus [2] came to 29.4%.

Consider `CC1=CC[C@H]2C(C)(C)CCC[C@]2(C)[C@H]1C[C@@H](O)/C(C)=C/CO` [PHYSACOZTOMATIN], for which the “inhibition (INH)” value in the assay with Mus musculus [2] was found to be 65.8%. For the same compound, the IC50 in the assay on Mus musculus [1] was determined as 0.49 µmol/ear.

Regarding `C=C1[C@H](O)C[C@H]2C(C)(C)CCC[C@]2(C)[C@H]1C[C@@H](O)/C(C)=C/CO` [PHYSORDIN], in the assay with Mus musculus [2], the “inhibition (INH)” value is listed as 64.3%. The IC50 with Mus musculus [1] amounted to 0.63 µmol/ear.
